ChEMBL document CHEMBL1135907, “Novel 5-substituted 2,4-thiazolidinedione and 2,4-oxazolidinedione derivatives as insulin sensitizers with antidiabetic activities” (J Med Chem, 2002)

Columns and labels:
Rattus norvegicus [1] = assay: Plasma concentrations of S(-)-64 at a dose of 1 mg/kg in Jc1SD rats after intravenous administration after 15 min; format: functional, organism-based; design: dose 1 mg/kg
Rattus norvegicus [2] = assay: Plasma concentrations of R(+)-64 at a dose of 1 mg/kg in Jc1SD rats after intravenous administration after 30 min; format: functional, organism-based; design: dose 1 mg/kg
Rattus norvegicus [3] = assay: Plasma concentrations of R(+)-64 at a dose of 1 mg/kg in Jc1SD rats after intravenous administration after 10 min; format: functional, organism-based; design: dose 1 mg/kg
Rattus norvegicus [4] = assay: Plasma concentrations of S(-)-64 at a dose of 1 mg/kg in Jc1SD rats after intravenous administration after 60 min; format: functional, organism-based; design: dose 1 mg/kg
Rattus norvegicus [5] = assay: Plasma concentrations of R(+)-64 at a dose of 1 mg/kg in Jc1SD rats after intravenous administration after 120 min; format: functional, organism-based; design: dose 1 mg/kg
Rattus norvegicus [6] = assay: Plasma concentrations of R(+)-64 at a dose of 1 mg/kg in Jc1SD rats after intravenous administration after 5 min; format: functional, organism-based; design: dose 1 mg/kg
Rattus norvegicus [7] = assay: Plasma concentrations of S(-)-64 at a dose of 1 mg/kg in Jc1SD rats after intravenous administration after 30 min; format: functional, organism-based; design: dose 1 mg/kg
Rattus norvegicus [8] = assay: Plasma concentrations of R(+)-64 at a dose of 1 mg/kg in Jc1SD rats after intravenous administration after 60 min; format: functional, organism-based; design: dose 1 mg/kg
Rattus norvegicus [9] = assay: Plasma concentrations of S(-)-64 at a dose of 1 mg/kg in Jc1SD rats after intravenous administration after 10 min; format: functional, organism-based; design: dose 1 mg/kg
Rattus norvegicus [10] = assay: Plasma concentrations of S(-)-64 at a dose of 1 mg/kg in Jc1SD rats after intravenous administration after 5 min; format: functional, organism-based; design: dose 1 mg/kg
Rattus norvegicus [11] = assay: Plasma concentrations of R(+)-64 at a dose of 1 mg/kg in Jc1SD rats after intravenous administration after 15 min; format: functional, organism-based; design: dose 1 mg/kg
Rattus norvegicus [12] = species on record: Rattus norvegicus; assay: (§1) Effective dose for 25% reduction in glucose-lowering activity in Wistar fatty rats; format: functional
Method in brief: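 Wistar fatty rats (10–15 weeks old), five per group, allocated by plasma glucose and triglyceride. Oral dosing by stomach tube once daily for 6 d at three doses, suspended in 0.5% methyl cellulose; CE-2 pellets and water ad libitum. Tail-vein plasma glucose measured; ED25 taken from the three-dose response by linear regression.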

RXR alpha/PPAR gamma = target: T1, RXR alpha/PPAR gamma (Homo sapiens, UniProt P19793+P37231); assay: Transcriptional activation in COS cells expressing PPAR gamma and RXR alpha
T1 sequence (P37231 whole entry): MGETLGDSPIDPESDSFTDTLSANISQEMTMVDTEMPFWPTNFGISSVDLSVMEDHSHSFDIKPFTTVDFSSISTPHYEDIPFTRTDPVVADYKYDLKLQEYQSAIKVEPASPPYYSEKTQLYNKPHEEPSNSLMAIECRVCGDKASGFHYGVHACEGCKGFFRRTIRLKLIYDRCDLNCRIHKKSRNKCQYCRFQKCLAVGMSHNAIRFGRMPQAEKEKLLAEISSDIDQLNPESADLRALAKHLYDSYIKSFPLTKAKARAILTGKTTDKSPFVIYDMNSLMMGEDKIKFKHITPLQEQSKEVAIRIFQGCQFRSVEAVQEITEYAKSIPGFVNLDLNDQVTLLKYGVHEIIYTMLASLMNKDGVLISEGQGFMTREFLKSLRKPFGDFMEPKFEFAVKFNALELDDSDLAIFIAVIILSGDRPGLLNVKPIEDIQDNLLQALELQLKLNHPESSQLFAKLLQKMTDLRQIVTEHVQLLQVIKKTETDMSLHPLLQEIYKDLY
T1 sequence (P19793 whole entry): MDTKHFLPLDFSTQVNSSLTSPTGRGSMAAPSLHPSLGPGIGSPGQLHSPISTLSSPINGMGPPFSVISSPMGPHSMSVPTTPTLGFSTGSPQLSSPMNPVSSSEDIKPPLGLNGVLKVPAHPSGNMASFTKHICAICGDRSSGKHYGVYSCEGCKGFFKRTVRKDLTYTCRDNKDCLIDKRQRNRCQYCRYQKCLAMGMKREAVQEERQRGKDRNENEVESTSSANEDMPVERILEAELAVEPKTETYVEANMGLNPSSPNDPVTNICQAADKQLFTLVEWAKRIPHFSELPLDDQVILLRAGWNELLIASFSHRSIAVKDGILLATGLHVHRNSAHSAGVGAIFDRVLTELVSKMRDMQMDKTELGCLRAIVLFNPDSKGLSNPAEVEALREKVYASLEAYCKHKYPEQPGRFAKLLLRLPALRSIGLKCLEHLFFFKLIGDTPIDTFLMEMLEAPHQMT

Mus musculus [13] = species on record: Mus musculus; assay: Effective dose for 25% reduction in plasma glucose-lowering activity in KKAy mice; format: functional
Method in brief: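 KKAy mice (9–13 weeks old), five per group, allocated by blood glucose after 3 d on powdered CE-2 chow. Compounds given as dietary admix at three levels chosen from first screening, 4 d ad libitum. Orbital-vein plasma glucose assayed enzymatically. Dose in mg/kg/d computed from food intake and body weight; ED25 derived by linear regression.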

Rattus norvegicus [14] = assay: Plasma concentration of enantiomer at a dose of 1 mg/kg in Jc1SD rats after intravenous administration upon racemisation after 5 min; format: functional, organism-based; design: dose 1 mg/kg
Rattus norvegicus [15] = assay: Plasma concentration of enantiomer at a dose of 1 mg/kg in Jc1SD rats after intravenous administration upon racemisation after 60 min; format: functional, organism-based; design: dose 1 mg/kg
Rattus norvegicus [16] = assay: Plasma concentration at a dose of 1 mg/kg in Jc1SD rats after intravenous administration upon racemisation after 15 min; format: functional, organism-based; design: dose 1 mg/kg
Rattus norvegicus [17] = assay: Plasma concentration of enantiomer at a dose of 1 mg/kg in Jc1SD rats after intravenous administration upon racemisation after 10 min; format: functional, organism-based; design: dose 1 mg/kg
Rattus norvegicus [18] = assay: Plasma concentration at a dose of 1 mg/kg in Jc1SD rats after intravenous administration upon racemisation after 120 min; format: functional, organism-based; design: dose 1 mg/kg
Rattus norvegicus [19] = assay: Plasma concentration at a dose of 1 mg/kg in Jc1SD rats after intravenous administration upon racemisation after 30 min; format: functional, organism-based; design: dose 1 mg/kg
Rattus norvegicus [20] = assay: Plasma concentration of enantiomer at a dose of 1 mg/kg in Jc1SD rats after intravenous administration upon racemisation after 120 min; format: functional, organism-based; design: dose 1 mg/kg
Rattus norvegicus [21] = assay: Plasma concentration at a dose of 1 mg/kg in Jc1SD rats after intravenous administration upon racemisation after 60 min; format: functional, organism-based; design: dose 1 mg/kg
Rattus norvegicus [22] = assay: Plasma concentration at a dose of 1 mg/kg in Jc1SD rats after intravenous administration upon racemisation after 5 min; format: functional, organism-based; design: dose 1 mg/kg
Rattus norvegicus [23] = assay: Plasma concentration at a dose of 1 mg/kg in Jc1SD rats after intravenous administration upon racemisation after 10 min; format: functional, organism-based; design: dose 1 mg/kg
Rattus norvegicus [24] = assay: Plasma concentration of enantiomer at a dose of 1 mg/kg in Jc1SD rats after intravenous administration upon racemisation after 15 min; format: functional, organism-based; design: dose 1 mg/kg
Rattus norvegicus [25] = assay: Plasma concentration of enantiomer at a dose of 1 mg/kg in Jc1SD rats after intravenous administration upon racemisation after 30 min; format: functional, organism-based; design: dose 1 mg/kg
Mus musculus [26] = species on record: Mus musculus; assay: Plasma lipid-lowering activity at a dosage of 0.005% in the diet in KKAy mice;LA denotes less than 10% reduction at this dosage; format: functional, organism-based
Method in brief: (§2)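 KKAy mice (9–13 weeks old), five per group, on powdered CE-2 diet containing compound at 0.001, 0.005 or 0.01% for 4 d. Plasma triglyceride from orbital-vein blood measured enzymatically and reported as maximum percent reduction from control; Dunnett's test; less than 10% reduction flagged.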

[27] = Plasma glucose-lowering activity at a dosage of 0.005% in the diet in KKA(y) mice.; format: functional, Mus musculus
Method in brief: (§3)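 KKAy mice (9–13 weeks old), five per group, grouped by blood glucose after 3 d on powdered CE-2 chow. Dietary admixture at 0.001, 0.005 or 0.01% for 4 d, food and water ad libitum. Orbital-vein plasma glucose measured enzymatically and expressed as maximum percent reduction versus control; Dunnett's test.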

Rattus norvegicus [28] = species on record: Rattus norvegicus; assay: as §1; format: functional; remark: listed apart in the source
Method in brief: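 Wistar fatty rats, 10–15 weeks old, grouped five per group by plasma glucose and triglyceride. Compound suspended in 0.5% methyl cellulose, given orally by stomach tube once daily for 6 d at three concentrations. Animals had CE-2 pellets and water ad libitum. Plasma glucose measured enzymatically on tail-vein blood. ED25 (mg/kg/d) for 25% reduction from control derived by linear regression over the three doses.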

Mus musculus [29] = species on record: Mus musculus; assay: Effective dose for 25% reduction in plasma lipid-lowering activity in KKAy mice; format: functional
Method in brief: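 Male/female not stated; KKAy mice, 9–13 weeks old, fed powdered CE-2 chow 3 d, grouped (five per group) by blood glucose. Compounds given as dietary admixture at three levels (0.01, 0.005 or 0.001% in diet) for 4 d. Orbital-vein plasma triglyceride measured enzymatically as % reduction vs control; dose (mg/kg/d) from food intake and body weight; ED25 by linear regression.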

[30] = Plasma lipid-lowering activity at a dosage of 0.01% in the diet in KKAy mice; format: functional, Mus musculus; method in brief: as §2
Mus musculus [31] = species on record: Mus musculus; assay: Plasma glucose-lowering activity at a dosage of 0.01% in the diet in KKAy mice; format: functional; method in brief: as §3
[32] = Plasma lipid-lowering activity at a dosage of 0.005% in the diet in KKA(y) mice.; format: functional, Mus musculus; method in brief: as §2

COc1cc(CCCC2OC(=O)NC2=O)ccc1OCc1nc(-c2ccco2)oc1C (stereo in doubt; (+)-64)
Concentration (Rattus norvegicus [1]): 0.02 µg/mL
Concentration (Rattus norvegicus [2]): 4.78 µg/mL
Concentration (Rattus norvegicus [3]): 6.06 µg/mL
Concentration (Rattus norvegicus [4]): 0.02 µg/mL
Concentration (Rattus norvegicus [5]): 1.46 µg/mL
Concentration (Rattus norvegicus [6]): 6.46 µg/mL
Concentration (Rattus norvegicus [7]): 0.02 µg/mL
Concentration (Rattus norvegicus [8]): 3.19 µg/mL
Concentration (Rattus norvegicus [9]): 0.02 µg/mL
Concentration (Rattus norvegicus [10]): 0.02 µg/mL
Concentration (Rattus norvegicus [11]): 5.13 µg/mL

Cc1sc(-c2ccccc2)nc1COc1ccc(CCCC2OC(=O)NC2=O)cc1 (single isomer, unassigned; (+))
ED25 (Rattus norvegicus [12]): 0.23 mg/kg/day
EC50 (RXR alpha/PPAR gamma): 269 nM
ED25 (Mus musculus [13]): 1.44 mg/kg/day

Cc1sc(-c2ccccc2)nc1COc1ccc(CCCC2OC(=O)NC2=O)cc1 (single isomer, unassigned; (-))
ED25 (Rattus norvegicus [12]): 3 mg/kg/day
EC50 (RXR alpha/PPAR gamma): > 1000 nM

COc1cc(CCCC2OC(=O)NC2=O)ccc1OCc1nc(-c2ccco2)oc1C (single isomer, unassigned; (-))
Concentration (Rattus norvegicus [14]): 4.78 µg/mL
Concentration (Rattus norvegicus [15]): 2.94 µg/mL
Concentration (Rattus norvegicus [16]): 0.04 µg/mL
Concentration (Rattus norvegicus [17]): 4.3 µg/mL
Concentration (Rattus norvegicus [18]): 0.07 µg/mL
Concentration (Rattus norvegicus [19]): 0.05 µg/mL
Concentration (Rattus norvegicus [20]): 1.61 µg/mL
Concentration (Rattus norvegicus [21]): 0.07 µg/mL
Concentration (Rattus norvegicus [22]): 0.04 µg/mL
Concentration (Rattus norvegicus [23]): 0.04 µg/mL
Concentration (Rattus norvegicus [24]): 3.97 µg/mL
Concentration (Rattus norvegicus [25]): 3.65 µg/mL

Cc1oc(-c2ccccc2)nc1COc1ccc(CC2OC(=O)NC2=O)cc1 (stereo unspecified)
LA (Mus musculus [26]): Less than 10% reduction at this dosage
Activity [27]: 29

CCc1ccc(CCOc2ccc(CC3SC(=O)NC3=O)cc2)nc1.Cl (stereo unspecified) [PIOGLITAZONE HYDROCHLORIDE]
ED25 (Rattus norvegicus [28]): 0.5 mg/kg/day
ED25 (Mus musculus [29]): 6 mg/kg/day

Cc1oc(-c2ccccc2)nc1CCOc1ccc(CCCC2SC(=O)NC2=O)cc1 (stereo unspecified)
Activity [30]: 42
Activity (Mus musculus [31]): 35
Activity [32]: 18
Activity [27]: 26
